Test results published in ChEMBL document CHEMBL4725432, “Dethioacylation by Sirtuins 1-3: Considerations for Drug Design Using Mechanism-Based Sirtuin Inhibition” (ACS Med Chem Lett, 2020).
Each block holds one molecule with its values, some of them ahead of it. The source made the active and inactive calls. The calls are words filed in the database; no cut-off is given here. Residues, ends and D or L forms follow the SMILES beside them. *: point of attachment. AMC = Cc1cc(=O)oc2cc(N*)ccc12; Cbz = O=C(OCc1ccccc1)*; NHiPr = CC(C)N*

Tests used:
[1] = biological target: T1, NAD-dependent protein deacetylase sirtuin-2 (Homo sapiens) (UniProt Q8IXJ6); experiment: Inhibition of human recombinant C-terminal His-tagged SIRT2 (50 to 356 residues) deacetylation activity in presence of substrate and NAD+ at 15 uM incubated 15 to 60 mins by reversed-phase UPLC-MS analysis; settings: time min 15-60
T1 sequence (whole entry): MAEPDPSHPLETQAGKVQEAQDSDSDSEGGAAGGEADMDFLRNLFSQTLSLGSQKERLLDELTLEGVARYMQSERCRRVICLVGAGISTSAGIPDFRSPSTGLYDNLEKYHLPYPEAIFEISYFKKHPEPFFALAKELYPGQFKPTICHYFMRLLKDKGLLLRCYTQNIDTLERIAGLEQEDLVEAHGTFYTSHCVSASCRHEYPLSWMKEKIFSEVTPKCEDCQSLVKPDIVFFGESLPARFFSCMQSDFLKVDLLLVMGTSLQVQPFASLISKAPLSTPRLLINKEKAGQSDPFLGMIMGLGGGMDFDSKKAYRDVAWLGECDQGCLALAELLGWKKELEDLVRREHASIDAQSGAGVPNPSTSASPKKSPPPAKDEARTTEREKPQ

[2] = biological target: T1, NAD-dependent protein deacetylase sirtuin-2 (Homo sapiens); experiment: Inhibition of human recombinant C-terminal His-tagged SIRT2 (50 to 356 residues) deacetylation activity in presence of substrate and NAD+ incubated for 60 mins measured after 90 mins by fluorescence assay
Procedure, shortened: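 Recombinant SIRT2 (100 nM or 250 nM) incubated with fluorogenic thioacyl or oxo lysine-AMC substrates plus NAD+. Deacylation read by fluorescence. Two independent experiments in duplicate, standard deviation.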

[3] = biological target: T2, NAD-dependent protein deacetylase sirtuin-3, mitochondrial (Homo sapiens) (UniProt Q9NTG7); experiment: Inhibition of human recombinant N-terminal GST-tagged SIRT3 (102 to 399 residues) deacetylation activity in presence of substrate and NAD+ at 15 uM after 60 mins measured by reversed-phase UPLC-MS analysis relative to control
T2 sequence (whole entry): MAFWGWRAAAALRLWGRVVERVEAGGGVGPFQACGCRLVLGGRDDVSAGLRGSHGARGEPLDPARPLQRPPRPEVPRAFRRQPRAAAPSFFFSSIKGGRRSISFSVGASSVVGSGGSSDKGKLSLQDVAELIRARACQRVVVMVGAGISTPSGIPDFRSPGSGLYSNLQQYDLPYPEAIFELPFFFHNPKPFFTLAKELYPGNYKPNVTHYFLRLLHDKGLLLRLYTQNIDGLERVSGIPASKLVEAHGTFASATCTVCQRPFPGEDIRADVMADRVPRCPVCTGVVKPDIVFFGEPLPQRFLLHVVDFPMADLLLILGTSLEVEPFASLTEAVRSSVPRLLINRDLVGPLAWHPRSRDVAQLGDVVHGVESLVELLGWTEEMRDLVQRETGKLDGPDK

[4] = biological target: T3, NAD-dependent protein deacetylase sirtuin-1 (Homo sapiens) (UniProt Q96EB6); experiment: Inhibition of human recombinant N-terminal GST-tagged SIRT1 (193 to 741 residues) deacetylation activity in presence of substrate and NAD+ at 15 uM after 15 mins by reversed-phase UPLC-MS analysis relative to control; set-up: scale not given: the % may be the effect or the level left
T3 sequence (whole entry): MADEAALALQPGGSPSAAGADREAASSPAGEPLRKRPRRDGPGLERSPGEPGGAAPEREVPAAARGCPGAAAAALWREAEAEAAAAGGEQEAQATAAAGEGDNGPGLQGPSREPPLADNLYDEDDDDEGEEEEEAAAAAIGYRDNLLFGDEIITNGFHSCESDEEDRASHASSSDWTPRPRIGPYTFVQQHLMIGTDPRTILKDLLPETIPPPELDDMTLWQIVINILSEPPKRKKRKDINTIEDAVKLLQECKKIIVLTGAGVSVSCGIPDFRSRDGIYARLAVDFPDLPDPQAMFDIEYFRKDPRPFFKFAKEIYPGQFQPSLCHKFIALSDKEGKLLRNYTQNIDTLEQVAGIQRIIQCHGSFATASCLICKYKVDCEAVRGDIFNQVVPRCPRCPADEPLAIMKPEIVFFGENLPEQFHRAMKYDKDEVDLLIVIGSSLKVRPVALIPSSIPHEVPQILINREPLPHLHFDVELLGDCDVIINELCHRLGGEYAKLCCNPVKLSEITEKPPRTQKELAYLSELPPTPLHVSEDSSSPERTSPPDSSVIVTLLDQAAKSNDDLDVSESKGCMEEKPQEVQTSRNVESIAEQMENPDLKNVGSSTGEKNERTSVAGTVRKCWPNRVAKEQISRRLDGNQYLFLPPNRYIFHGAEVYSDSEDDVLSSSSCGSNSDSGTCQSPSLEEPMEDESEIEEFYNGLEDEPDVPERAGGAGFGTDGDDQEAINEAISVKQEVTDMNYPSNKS

[5] = system: HEK293; experiment: Inhibition of deacetylation activity in HEK293 cell lysate incubated with substrate for 2 hrs at 50 uM measured after 90 mins by fluorescence assay; format: functional, subcellular; settings: Homo sapiens
Procedure, shortened: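 Fluorogenic thioacyl or acyl lysine-AMC substrates incubated with fresh HEK293 cell lysate (~65 μg). Deacylation measured by fluorescence. Two independent experiments in duplicate, standard deviation.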

[6] = biological target: T3, NAD-dependent protein deacetylase sirtuin-1 (Homo sapiens); experiment: Inhibition of SIRT1 in HEK293 cells assessed as increase in p53 acetylation co-treated with TSA at 25 uM for 6 hrs by western blot analysis; format: cell-based
Procedure, shortened: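 HEK293 cells exposed 6 h to compound at 25 μM together with TSA (1 μM). Whole-cell lysates immunoblotted for Ac-p53 (K382) and total p53. Ratio Ac-p53/p53 normalized to DMSO control. Two independent experiments in duplicate, SEM.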

[7] = biological target: T3, NAD-dependent protein deacetylase sirtuin-1 (Homo sapiens); experiment: Inhibition of human N-terminal GST-tagged SIRT1 (193 to 741 residues) expressed in Escherichia coli preincubated with NAD+ for 30 mins using Ac-Gln-Pro-Lys-Lys(Ac)-AMC (oxo-10) as substrate at 1 to 100 uM measured after 90 mins by fluorescence assay; settings: dose microM 1-100, time 120.0 min
Procedure, shortened: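 Recombinant SIRT1 (100 nM) preincubated 30 min with compound, either with or without NAD+ (500 μM), before the fluorogenic deacetylation read-out. Single-dose %-inhibition. Two independent experiments in duplicate, standard deviation.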

[8] = biological target: T4, NAD-dependent protein deacetylase sirtuin-1 (Homo sapiens, UniProt Q96EB6); experiment: Inhibition of human recombinant N-terminal GST-tagged SIRT1 (193 to 741 residues) expressed in Escherichia coli using Ac-Gln-Pro-Lys-Lys(Ac)-AMC (oxo-10) as substrate by fluorescence assay
T4 sequence (Q96EB6 whole entry): T3 sequence (whole entry)

[9] = biological target: T2, NAD-dependent protein deacetylase sirtuin-3, mitochondrial (Homo sapiens); experiment: Inhibition of human N-terminal GST-tagged SIRT3 (102 to 399 residues) expressed in Escherichia coli using Ac-Gln-Pro-Lys-Lys(but)-AMC (oxo-12) as substrate at 10 uM by fluorescence assay relative to control
[10] = Metabolic stability of compound in human serum assessed as half life incubated for >10 mins measured after 90 mins by HPLC analysis; format: ADME, cell-free
[11] = biological target: T1, NAD-dependent protein deacetylase sirtuin-2 (Homo sapiens); experiment: Inhibition of human C-terminal His-tagged SIRT2 (50 to 356 residues) expressed in Escherichia coli using Ac-Gln-Pro-Lys-Lys(pro)-AMC (oxo-11) as substrate at 10 uM by fluorescence assay relative to control
[12] = biological target: T2, NAD-dependent protein deacetylase sirtuin-3, mitochondrial (Homo sapiens); experiment: Inhibition of human N-terminal GST-tagged SIRT3 (102 to 399 residues) expressed in Escherichia coli using Ac-Gln-Pro-Lys-Lys(but)-AMC (oxo-12) as substrate at 100 uM by fluorescence assay relative to control
[13] = biological target: T3, NAD-dependent protein deacetylase sirtuin-1 (Homo sapiens); experiment: Inhibition of human recombinant N-terminal GST-tagged SIRT1 (193 to 741 residues) deacetylation activity in presence of substrate and NAD+ at 15 uM after 60 mins by reversed-phase UPLC-MS analysis relative to control
[14] = biological target: T5, NAD-dependent protein deacetylase sirtuin-2 (Homo sapiens, UniProt Q8IXJ6); experiment: Inhibition of human C-terminal His-tagged SIRT2 (50 to 356 residues) expressed in Escherichia coli using Ac-Gln-Pro-Lys-Lys(pro)-AMC (oxo-11) as substrate by fluorescence assay
T5 sequence (Q8IXJ6 whole entry): T1 sequence (whole entry)

Compound: CCCC(=S)NCCCC[C@H](NC(=O)[C@H](CCCCN)NC(=O)[C@@H]1CCCN1C(=O)[C@H](CCC(N)=O)NC(C)=O)C(=O)Nc1ccc2c(C)cc(=O)oc2c1
Activity [5]: Active

Compound: NC(=O)C1CCCc2c1[nH]c1ccc(Cl)cc21 (stereo unspecified)
inhibition [6]: Active
inhibition [7]: inactive

Compound: Cc1cc(C)nc(SCC(=O)Nc2ncc(Cc3cccc4ccccc34)s2)n1
inhibition [6]: inactive

Compound: CCC(=S)NCCCC[C@H](NC(=O)[C@H](CCCCN)NC(=O)[C@@H]1CCCN1C(=O)[C@H](CCC(N)=O)NC(C)=O)C(=O)Nc1ccc2c(C)cc(=O)oc2c1
Activity [5]: Active

Further lines, with some results ahead:

inhibition [1]: inactive
inhibition [2]: inactive
inhibition [3]: 54%
Activity [4]: > 80%
Compound: CC(=O)NCCCC[C@H](NC(=O)OCc1ccccc1)C(=O)N[C@@H](Cc1c[nH]c2ccccc12)C(=O)NC(C)C (Cbz-Lys(Ac)-Trp-NHiPr)

IC50 [8]: 980 nM
inhibition [9]: 2%
half-life [10]: > 7 h
inhibition [7]: Active
inhibition [11]: 28%
Compound: CC(C)NC(=O)[C@H](Cc1c[nH]c2ccccc12)NC(=O)[C@H](CCCCNC(N)=S)NC(=O)OCc1ccccc1

IC50 [8]: 540 nM
inhibition [3]: inactive
inhibition [12]: 10%
inhibition [7]: Active
inhibition [13]: inactive
IC50 [14]: 440 nM
Compound: CCCC(=S)NCCCC[C@H](NC(=O)OCc1ccccc1)C(=O)N[C@@H](Cc1c[nH]c2ccccc12)C(=O)NC(C)C

IC50 [8]: 1130 nM
inhibition [12]: 2%
inhibition [7]: Active
IC50 [14]: 1400 nM
Compound: CCCCNC(=S)NCCCC[C@H](NC(=O)OCc1ccccc1)C(=O)N[C@@H](Cc1c[nH]c2ccccc12)C(=O)NC(C)C

inhibition [2]: Active
Compound: CC(=O)NCCCC[C@H](NC(=O)[C@H](CCCCN)NC(=O)[C@@H]1CCCN1C(=O)[C@H](CCC(N)=O)NC(C)=O)C(=O)Nc1ccc2c(C)cc(=O)oc2c1 (Ac-QPKK(Ac)-{AMC})
Activity [5]: Active
